# Assays:
# Assay type in all cases: functional, cell-based
# DU-145 = assay: Cytotoxicity against human androgen-independent DU145 cells assessed as inhibition of cell viability after 3 days by WST-1 cell proliferation assay; conditions: DU-145, 72 h
# Procedure, shortened: (§1)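 Human prostate cancer cells (LNCaP androgen-dependent; PC-3 and DU145 androgen-independent) were exposed to drug for 3 days, and viability was read by WST-1 proliferation assay. IC50 was taken as the drug concentration giving 50% inhibition of cell viability, reported as mean ± standard error of the mean.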
# LNCaP = assay: Cytotoxicity against human androgen-dependent LNCAP cells assessed as inhibition of cell viability after 3 days by WST-1 cell proliferation assay; conditions: 72 h; procedure, shortened: as §1
# PC-3 = assay: Cytotoxicity against human androgen-independent PC3 cells assessed as cell cell viability after 3 days by WST-1 cell proliferation assay; conditions: PC-3, 72 h; procedure, shortened: as §1
smiles,measurement,setting,value
Cn1ccnc1/C=C/C(=O)/C=C/c1coc2ccccc2c1=O,IC50,DU-145,4500 nM
same,IC50,LNCaP,2300 nM
same,IC50,PC-3,2800 nM
CCn1ccnc1/C=C/C(=O)/C=C/c1coc2ccccc2c1=O,IC50,DU-145,3000 nM
same,IC50,LNCaP,1000 nM
same,IC50,PC-3,1800 nM
CCCn1ccnc1/C=C/C(=O)/C=C/c1coc2ccccc2c1=O,IC50,DU-145,4600 nM
same,IC50,LNCaP,2100 nM
same,IC50,PC-3,2400 nM
CCCCn1ccnc1/C=C/C(=O)/C=C/c1coc2ccccc2c1=O,IC50,DU-145,4300 nM
same,IC50,LNCaP,2000 nM
same,IC50,PC-3,2000 nM
CCCCCn1ccnc1/C=C/C(=O)/C=C/c1coc2ccccc2c1=O,IC50,DU-145,2700 nM
same,IC50,LNCaP,1800 nM
same,IC50,PC-3,2100 nM
CC(C)n1ccnc1/C=C/C(=O)/C=C/c1coc2ccccc2c1=O,IC50,DU-145,3300 nM
same,IC50,LNCaP,1200 nM
same,IC50,PC-3,2300 nM
CCC(C)n1ccnc1/C=C/C(=O)/C=C/c1coc2ccccc2c1=O (configuration not stated),IC50,DU-145,3300 nM
same,IC50,LNCaP,1300 nM
same,IC50,PC-3,1800 nM
CC(C)CCn1ccnc1/C=C/C(=O)/C=C/c1coc2ccccc2c1=O,IC50,DU-145,5800 nM
same,IC50,LNCaP,4000 nM
same,IC50,PC-3,3600 nM
CCCC(C)n1ccnc1/C=C/C(=O)/C=C/c1coc2ccccc2c1=O (configuration not stated),IC50,DU-145,1400 nM
same,IC50,LNCaP,3900 nM
same,IC50,PC-3,3200 nM
CCC(CC)n1ccnc1/C=C/C(=O)/C=C/c1coc2ccccc2c1=O,IC50,DU-145,5200 nM
same,IC50,LNCaP,2800 nM
same,IC50,PC-3,2900 nM
COc1cc(/C=C/C(=O)CC(=O)/C=C/c2ccc(O)c(OC)c2)ccc1O [CURCUMIN],IC50,LNCaP,12100 nM
O=c1c(-c2ccc(O)cc2)coc2cc(O)cc(O)c12 [GENISTEIN],IC50,DU-145,> 100000 nM
same,IC50,LNCaP,37400 nM
same,IC50,PC-3,68600 nM
O=c1c(O)c(-c2ccc(O)c(O)c2)oc2cc(O)cc(O)c12 [QUERCETIN],IC50,DU-145,> 100000 nM
same,IC50,LNCaP,45500 nM
same,IC50,PC-3,> 100000 nM
